Measured values gathered from unrelated publications.
Compare with care: the assays were run in different laboratories.
Target: Serine/threonine-protein kinase pim-3 (PIM3, Homo sapiens, UniProt Q86V86)

COc1ncc2cc3ccccc3nc2c1C#N
remaining binding (cell-free assay; competition with immobilised ligand; 5 µM): 79%

COc1ccc2c(c1)O[C@H](c1ccc(OC)c(OC)c1)C[C@@H]2NC(=O)C1(c2ccc3c(c2)OC(F)(F)O3)CC1
remaining binding (cell-free assay; competition with immobilised ligand; 1 µM): 100%

COc1ccnn2ncc(-c3ccnc(N(C)C)n3)c12
remaining binding (binding; 1 µM): 81%

O=C(c1ccc(Nc2ncc(Cl)c(-c3ccc(Cl)s3)n2)cc1)N1CCC(N2CCCC2)CC1
remaining binding (binding; competition with immobilised ligand; 1 µM): 73%

CSc1cccnc1N1CCN(Cc2nc3ccccc3[nH]2)CC1
remaining binding (cell-free assay; competition with immobilised ligand; 1 µM): 94%

CNC(=O)[C@@H]1CC[C@@H](n2c(-c3ccc4cnccc4c3)nc3ccc(C(=O)NCc4cccc(C(N)=O)c4)cc32)C1
remaining binding (binding; competition with immobilised ligand; 1 µM): 100%

CN(C)c1nccc(-c2cnc3ncccn23)n1
remaining binding (binding; 1 µM): 88%

COc1ccc2c(O[C@@H]3C[C@H]4C(=O)N[C@]5(C(=O)O)CC5/C=C\CCCCC[C@H](NC(=O)OC5CCCC5)C(=O)N4C3)cc(-c3csc(NC(=O)C(C)C)n3)nc2c1C (stereo partly drawn)
remaining binding (cell-free assay; competition with immobilised ligand; 1 µM): 94%

O=C(c1ccc(Nc2nccc(-c3cc4ccccc4s3)n2)cc1)N1CCC(N2CCCC2)CC1
remaining binding (binding; competition with immobilised ligand; 1 µM): 78%

CC(=O)Nc1c(C(C)=O)c(=O)n(C)c2nc(-c3ccc(Cl)cc3Cl)c(-c3ccc(Cl)cc3)cc12
remaining binding (cell-free assay; competition with immobilised ligand; 1 µM): 100%

O=C(NCC1CCOCC1)c1n[nH]cc1NC(=O)c1c(F)cccc1F
remaining binding (binding; competition with immobilised ligand; 1 µM): 99%

N#Cc1ccccc1CSc1nnc2c(n1)[nH]c1ccccc12
remaining binding (binding; competition with immobilised ligand; 10 µM): 74%

COc1cnc(Nc2cccc(S(N)(=O)=O)c2)nc1N1CCN(c2ccccc2)CC1
remaining binding (binding; competition with immobilised ligand; 1 µM): 94%

CN(c1nccc(-c2cnn3ncccc23)n1)C1CC1
remaining binding (binding; 1 µM): 100%

C=CC(=O)N1CCC(C(=O)NCC(=O)N2CCN(c3nc(-c4cnc(N)nc4C(F)F)nc(N4CCOCC4)n3)CC2)CC1
remaining binding (binding; competition with immobilised ligand; 1 µM): 97%

O=C(NCCCN1CCOCC1)c1ccc(Nc2ncc(Cl)c(-c3ccc(Cl)s3)n2)cc1
remaining binding (binding; competition with immobilised ligand; 1 µM): 100%

C[C@H]1CCN(c2nccc(-c3cnn4ncccc34)n2)C1
remaining binding (binding; 1 µM): 81%

CCc1ccccc1C(=O)Nc1n[nH]c2c(C)c(F)c(C3C(C#N)=C(C)N(C)C(C)=C3C#N)cc12
remaining binding (cell-free assay; competition with immobilised ligand; 1 µM): 100%

N[C@@H]1CCN(c2nccc(-c3cnn4ncccc34)n2)C1
remaining binding (binding; 1 µM): 100%

c1cncc(-c2cccc(Nc3nccc(NC4CCCCC4)n3)c2)c1
remaining binding (binding; competition with immobilised ligand; 10 µM): 71%

CN([C@@H]1CCc2c(CC(=O)O)c3cc(S(C)(=O)=O)ccc3n2C1)S(=O)(=O)c1ccc(F)cc1
remaining binding (cell-free assay; competition with immobilised ligand; 1 µM): 100%

C[C@@H]1CN(c2ccc3ncc(-c4ccc5[nH]nc(C6CC6)c5c4)n3n2)C[C@H](C)O1
remaining binding (binding; competition with immobilised ligand; 0.5 µM): 33%

CO[C@H]1CC[C@H](CNc2ccc(S(=O)(=O)NC(=O)c3ccc(N4CCN(CC5=C(c6ccc(Cl)cc6)CC(C)(C)CC5)CC4)cc3Oc3cnc4[nH]ccc4c3)cc2[N+](=O)[O-])CC1
remaining binding (cell-free assay; competition with immobilised ligand; 1 µM): 74%

CN(CCCC(F)(F)F)c1nccc(-c2cnn3ncccc23)n1
remaining binding (binding; 1 µM): 100%
